Measured values published in publication PMC7261596 (Journal of the American Chemical Society, 2019).

Legend:
[1] = molecular target: T1, ULK4 (Homo sapiens, UniProt Q96C45); test: Mant-ADP FRET nucleotide binding / displacement assay; settings: competition with a fixed concentration of Mant-ADP
[2] = molecular target: T1, ULK4; test: ADP-Biotin labelling assay detected by Western blot; type: binding; settings: single concentration 25 μM; ratio of Streptavidin signal to His signal
How it was run: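 ULK4 incubated with the nucleotide analog ADP-Biotin, which biotin-labels the kinase only when bound. Biotinylated protein detected by Western blot. Test compounds, hits confirmed from a Mant-ADP displacement screen and dose response, tested at 25 μM, with competing nucleotides also at 25 μM. Mutant ULK4 forms also assayed for ADP-Biotin binding.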

T1 sequence (Q96C45 4-280 limits assumed): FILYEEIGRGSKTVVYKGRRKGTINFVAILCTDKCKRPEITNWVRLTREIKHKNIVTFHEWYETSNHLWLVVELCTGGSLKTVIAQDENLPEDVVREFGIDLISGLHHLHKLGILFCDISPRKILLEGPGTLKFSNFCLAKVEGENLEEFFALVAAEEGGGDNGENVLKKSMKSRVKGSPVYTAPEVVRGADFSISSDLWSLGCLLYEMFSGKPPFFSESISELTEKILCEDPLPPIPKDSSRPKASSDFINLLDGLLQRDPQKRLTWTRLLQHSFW

Row | inhibition of ADP-Biotin binding to ULK4 (relative potency) [2] | SMILES | Ki ([1]; With Mg) | Ki ([1]; Without Mg)
1 |  | Nc1ncnc2c1ncn2[C@@H]1O[C@H](COP(=O)(O)OP(=O)(O)O)[C@@H](O)[C@H]1O [ADP] | 37 µM | 6.05 µM
2 |  | Nc1ncnc2c1ncn2[C@@H]1O[C@H](COP(=O)(O)OP(=O)(O)OP(=O)(O)O)[C@@H](O)[C@H]1O [ATP] | 4.67 µM | 0.306 µM
3 | most potent ULK4 binders | CNC(=O)c1nn(C)c2c1C(C)(C)Cc1cnc(Nc3ccc(N4CCN(C)CC4)cc3)nc1-2 [PHA-848125] |  | 
4 | most potent ULK4 binders | COc1cc(Nc2ncc(F)c(Nc3ccc4c(n3)N(COP(=O)(O)O)C(=O)C(C)(C)O4)n2)cc(OC)c1OC [R788] |  | 
